Experiment [1] is described as follows: Her2 expression decrease, cell viability multiplex – SKBR3 breast tumor cells, AlphaScreen, ATP viability, primary screen (AID 461;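 active means Her2 level under about 52% in both replicate screens, with viability over 70% of control, limit read from the data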;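 on Her2 level: lower value means less Her2 protein in the cells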;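 on viability: percent of carrier control wells set as 100% viability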). The conditions noted are these: SKBR3 Her2 protein level, 18-24 h, measured here: SKBR3 viability, ATP luminescence, at 10 µM. On the technique in general: Bead proximity is the source of the signal in Alpha formats.
Experiment [2] addresses Receptor tyrosine-protein kinase erbB-2 (Homo sapiens) (UniProt P04626). Described as above. The conditions noted are these: 18-24 h, at 10 µM, stronger effect = lower value.
The nature of experiment [3]: reduced viability of SK-BR-3 breast cancer cells – cell-based, 24 h, human, pilot screen (AID 572;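 active means viability at or below 10% of carrier control in both of two separate runs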;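 further: compound exposure lasted between 18 and 24 h rather than exactly 24 h; 100% = carrier-treated control wells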). The conditions noted are these: SK-BR-3 viability, CellTiter-Glo luminescence, at 10 µM, stronger effect = lower value. A general note: Cellular ATP, detected with luciferase, serves as a proxy for viable cell number.
The nature of experiment [4]: HUVEC growth inhibition – cell-based, human, primary screen (AID 575).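 Further: 100% = median of untreated cell wells with 0.1% DMSO on each plate.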 The following applies: HUVEC proliferation, CellTiter-Glo luminescence, 72 h; at 10 µM; stronger effect = lower value. The gist of the method:
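material = primary HUVEC, no more than 12 passages | input = 1250 cells per well | controls = vehicle and MePR control wells | measured by = CTG luminescence | times = 72 h compound incubation | format = collagen-coated 384-well format | read-out = % viability vs DMSO wells | doses = single 10 µM dose, 0.1% DMSO, from 5x medium stock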

Experiment [5] in a line: H69AR cell proliferation blockers – human, duplicate replicates, primary screen (AID 580;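 active means viability at or under a set limit in both replicates, limit being median viability minus 3 SD, cut at about 48% in these data, passing the limit was not always enough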;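 further: 100% = mean luminescence of untreated wells and 0% = no signal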). The following applies: H69AR lung tumor cells viability, ATP luminescence, 72 h; at 10 µM; stronger effect = lower value.
Experiment [6] is described as follows: MRP1 drug-resistance reversers in H69AR cells – cell-based, doxorubicin co-treatment, pilot screen (AID 601;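 active means viability loss from added drug above about 55%, and viability with drug at most 40%, in both replicates, limit read from the data, passing the limit was not always enough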). The conditions noted are these: CellTiter-Glo, 72 h, at 10 µM; for differential viability (reversal): stronger effect = higher value.
A short description of experiment [7]: yeast transport mutant growth inhibition pilot in 384-well plates, post-Golgi transport modulator project (AID 636; in the data active means inhibition above about 31%). The following applies: absorbance 615 nm, about 18 h, stronger effect = higher value.
A short description of experiment [8]: growth suppression of yeast trafficking mutant, preliminary HTS, modulators of trafficking downstream of Golgi apparatus project, 1536-format plate, OD 615 nm (AID 637; in the data active means inhibition above about 30%). The conditions noted are these: yeast transport mutant growth, absorbance 615 nm, 18 h; stronger effect = higher value.
Setting [9] is: H69AR cells + 2 uM doxorubicin, measured here: viability with 2 uM doxorubicin, stronger effect = lower value.
[10] abbreviates: H69AR cells, compound alone cytotoxicity.

Activity calls are given as the source filed them.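 How the source made its calls, unless noted: active means viability at or below 30% in both replicate assays; inconclusive means viability at or below 30% in just one of the two assays; inactive means the rest.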

From PubChem BioAssay come the findings set out here.

Chain of Receptor tyrosine-protein kinase erbB-2 (Homo sapiens) (P04626 whole entry, looked up): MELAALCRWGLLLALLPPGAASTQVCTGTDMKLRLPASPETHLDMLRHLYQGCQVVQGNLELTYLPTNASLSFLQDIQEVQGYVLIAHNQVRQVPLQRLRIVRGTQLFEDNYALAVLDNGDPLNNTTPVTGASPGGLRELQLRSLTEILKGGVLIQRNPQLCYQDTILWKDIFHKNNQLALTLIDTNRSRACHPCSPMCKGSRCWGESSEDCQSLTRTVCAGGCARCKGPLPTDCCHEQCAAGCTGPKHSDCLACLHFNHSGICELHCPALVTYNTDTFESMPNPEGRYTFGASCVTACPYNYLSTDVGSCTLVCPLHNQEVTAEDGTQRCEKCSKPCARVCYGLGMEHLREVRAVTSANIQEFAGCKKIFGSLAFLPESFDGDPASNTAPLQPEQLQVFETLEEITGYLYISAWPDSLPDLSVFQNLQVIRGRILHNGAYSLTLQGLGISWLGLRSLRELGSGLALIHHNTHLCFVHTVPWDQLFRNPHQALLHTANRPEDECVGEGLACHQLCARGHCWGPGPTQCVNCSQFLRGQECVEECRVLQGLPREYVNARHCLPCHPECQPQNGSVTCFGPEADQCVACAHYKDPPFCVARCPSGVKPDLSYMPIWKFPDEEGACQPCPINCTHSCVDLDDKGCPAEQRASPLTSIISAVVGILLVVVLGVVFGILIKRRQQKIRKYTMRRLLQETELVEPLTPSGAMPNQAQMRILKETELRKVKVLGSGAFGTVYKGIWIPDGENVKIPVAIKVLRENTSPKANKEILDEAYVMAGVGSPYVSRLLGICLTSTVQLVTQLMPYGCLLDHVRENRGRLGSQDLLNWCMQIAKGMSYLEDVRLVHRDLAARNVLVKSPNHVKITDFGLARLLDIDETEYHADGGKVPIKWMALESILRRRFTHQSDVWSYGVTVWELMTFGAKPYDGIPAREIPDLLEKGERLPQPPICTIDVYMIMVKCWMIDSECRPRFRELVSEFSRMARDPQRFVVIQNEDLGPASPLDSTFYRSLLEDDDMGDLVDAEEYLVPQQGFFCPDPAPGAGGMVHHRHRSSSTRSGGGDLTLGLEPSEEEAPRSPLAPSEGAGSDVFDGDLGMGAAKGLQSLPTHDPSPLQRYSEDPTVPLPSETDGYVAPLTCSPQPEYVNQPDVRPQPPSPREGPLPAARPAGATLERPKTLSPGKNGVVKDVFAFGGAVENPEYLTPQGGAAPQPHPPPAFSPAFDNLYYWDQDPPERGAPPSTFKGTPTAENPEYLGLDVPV

Turning to `CCCN1C2=C(C(=O)CCC2)C(c2ccc(O)c(Br)c2)C2=C1CCCC2=O`, the viability (as a rule, a read-out of living cells in per cent, often relative to untreated cells) in experiment [1] is 96%; in experiment [3] it was 96% (inactive); in experiment [4] it was 96.8% (inactive); in experiment [5] it was 91.8% (inactive); in experiment [6] (setting [9]), 92.8%; in experiment [6] (setting [10]), 91.8%. Also, the Her2 level in experiment [2] was 85.5% (inactive). The differential viability (reversal) in experiment [6] (H69AR cells + 2 uM doxorubicin) is -1.01% (inactive). The inhibition (commonly the drop in the measured response relative to a control, in per cent) in experiment [7] is -7.11% (inactive); in experiment [8] it was 2% (inactive).

Turning to `O=C(CCCCCn1c(SCc2ccncc2)nc2ccccc2c1=O)NCc1ccco1`, the viability in experiment [1] is 80.5%; in experiment [3], 80.5% (inactive); in experiment [4] it was 96.9% (inactive); in experiment [5], 74.6% (inactive); in experiment [6] (setting [9]), 87.6%; in experiment [6] (setting [10]), 74.6%. Besides, the Her2 level in experiment [2] was 70.5% (inactive). Further, in experiment [6] (H69AR cells + 2 uM doxorubicin), the differential viability (reversal) was -13% (inactive). Moreover, the inhibition is -1.18% (inactive) in experiment [7] and -5.71% (inactive) in experiment [8].

As to `O=[n+]1c2c(n([O-])c3c1CCCC3)CCCC2`, the viability in experiment [1] is 108%; in experiment [3], 108% (inactive); in experiment [4], 93.9% (inactive); in experiment [5], 88.6% (inactive); in experiment [6] (setting [9]), 96.9%; in experiment [6] (setting [10]) it was 88.6%. Moreover, the Her2 level in experiment [2] is 91% (inactive). Further, the differential viability (reversal) in experiment [6] (H69AR cells + 2 uM doxorubicin) is -8.33% (inactive). Moreover, the inhibition is -0.65% (inactive) in experiment [7] and 7.38% (inactive) in experiment [8].

As for `CCCCc1ccc(NC(=O)N[C@H](C(=O)O)C(C)CC)cc1` (stereo not given in full), the viability is 112% in experiment [1]; 112% (inactive) in experiment [3]; 79.5% (inactive) in experiment [4]; 99.7% (inactive) in experiment [5]; 90.8% in experiment [6] (setting [9]); 99.7% in experiment [6] (setting [10]). For the same compound, the Her2 level in experiment [2] is 82% (inactive). The differential viability (reversal) in experiment [6] (H69AR cells + 2 uM doxorubicin) was 8.86% (inactive). Also, the inhibition in experiment [7] was -5.92% (inactive); in experiment [8] it was -2.38% (inactive).

`COCCn1c(=O)[nH]c2cc(C(=O)NCc3cccnc3)ccc2c1=O`: the viability in experiment [1] is 89.5%; in experiment [3], 89.5% (inactive); in experiment [4], 107% (inactive); in experiment [5], 97.9% (inactive); in experiment [6] (setting [9]) it was 93.6%; in experiment [6] (setting [10]), 97.9%. The Her2 level in experiment [2] is 88.5% (inactive). In experiment [6] (H69AR cells + 2 uM doxorubicin), the differential viability (reversal) was 4.27% (inactive). Further, the inhibition was -7.57% (inactive) in experiment [7] and 1.17% (inactive) in experiment [8].

Take `Cc1ccccc1NC(=O)C1CCN(c2cnccn2)CC1`: the viability in experiment [1] is 98.5%; in experiment [3], 98.5% (inactive); in experiment [4], 89.2% (inactive); in experiment [5] it was 101% (inactive); in experiment [6] (setting [9]), 92.2%; in experiment [6] (setting [10]) it was 101%. The Her2 level in experiment [2] was 103% (inactive). For the same compound, the differential viability (reversal) in experiment [6] (H69AR cells + 2 uM doxorubicin) is 8.59% (inactive). For the same compound, the results for the inhibition in experiment [7] and in experiment [8] were -7.07% (inactive) and -5.48% (inactive), respectively.

For `Cc1noc(C)c1S(=O)(=O)N1CCCC(C(=O)NCCc2ccc(Cl)cc2)C1` (stereo not given), the viability in experiment [1] is 89%; in experiment [3] it was 89% (inactive); in experiment [4] it was 98.1% (inactive); in experiment [5], 97.1% (inactive); in experiment [6] (setting [9]), 91.7%; in experiment [6] (setting [10]), 97.1%. The Her2 level in experiment [2] is 82% (inactive). Further, the differential viability (reversal) in experiment [6] (H69AR cells + 2 uM doxorubicin) was 5.35% (inactive). The values for the inhibition in experiment [7] and in experiment [8] were -5.34% (inactive) and 4.76% (inactive), respectively.

Regarding `CCOC(=O)c1ccc(CC2S/C(=C(\C#N)C(C)=O)NC2=O)cc1` (stereo not given), the viability in experiment [1] was 91.5%; in experiment [3], 91.5% (inactive); in experiment [4] it was 95.7% (inactive); in experiment [5], 89.6% (inactive); in experiment [6] (setting [9]) it was 93.7%; in experiment [6] (setting [10]), 89.6%. Also, the Her2 level in experiment [2] was 89.5% (inactive). In addition, the differential viability (reversal) in experiment [6] (H69AR cells + 2 uM doxorubicin) is -4.15% (inactive). For the same compound, the values for the inhibition in experiment [7] and in experiment [8] were -6.53% (inactive) and 1.94% (inactive), respectively.

On to `COc1cc2c(cc1OC)C(c1cc(OC)c(OC)c(OC)c1)NCC2` (stereo not given), for which the viability in experiment [1] was 95.5%; in experiment [3], 95.5% (inactive); in experiment [4], 92.4% (inactive); in experiment [5], 91.9% (inactive); in experiment [6] (setting [9]), 91.9%; in experiment [6] (setting [10]), 91.9%. The Her2 level in experiment [2] is 81% (inactive). Moreover, the differential viability (reversal) in experiment [6] (H69AR cells + 2 uM doxorubicin) was -0.03% (inactive). The figures for the inhibition in experiment [7] and in experiment [8] were -3.95% (inactive) and -0.97% (inactive), respectively.

With `O=C1c2oc3ccccc3c(=O)c2C(c2ccccn2)N1Cc1ccccc1` (stereo not given), the viability in experiment [1] was 91.5%; in experiment [3], 91.5% (inactive); in experiment [4] it was 95.6% (inactive); in experiment [5], 104% (inactive); in experiment [6] (setting [9]), 94.7%; in experiment [6] (setting [10]), 104%. For the same compound, the Her2 level in experiment [2] is 110% (inactive). The differential viability (reversal) in experiment [6] (H69AR cells + 2 uM doxorubicin) is 9.52% (inactive). In addition, the inhibition in experiment [7] was 1.07% (inactive); in experiment [8] it was -8.87% (inactive).

Take `CCOc1cc(CN2CCN(C(=O)c3ccco3)CC2)ccc1OC`: the viability in experiment [1] was 79.5%; in experiment [3], 79.5% (inactive); in experiment [4], 88.7% (inactive); in experiment [5] it was 89.5% (inactive); in experiment [6] (setting [9]), 87.9%; in experiment [6] (setting [10]), 89.5%. Besides, the Her2 level in experiment [2] is 102% (inactive). The differential viability (reversal) in experiment [6] (H69AR cells + 2 uM doxorubicin) is 1.51% (inactive). Besides, the values for the inhibition in experiment [7] and in experiment [8] were -2.69% (inactive) and 0.83% (inactive), respectively.

With `CCC(c1nnnn1Cc1ccco1)N(CCc1ccccc1)Cc1cc2cccc(C)c2[nH]c1=O` (stereo not given), the viability in experiment [1] was 105%; in experiment [3], 105% (inactive); in experiment [4], 69.2% (inactive); in experiment [5] it was 62.9% (inactive); in experiment [6] (setting [9]) it was 66.1%; in experiment [6] (setting [10]), 62.9%. Also, the Her2 level in experiment [2] was 77.5% (inactive). Besides, the differential viability (reversal) in experiment [6] (H69AR cells + 2 uM doxorubicin) is -3.2% (inactive). In addition, the results for the inhibition in experiment [7] and in experiment [8] were -5% (inactive) and -2.67% (inactive), respectively.

For the compound `COc1ccccc1OCc1ccc(C(=O)NC(C)(C)C)o1`, the viability in experiment [1] is 83%; in experiment [3] it was 83% (inactive); in experiment [4], 94.2% (inactive); in experiment [5], 95.4% (inactive); in experiment [6] (setting [9]), 80.9%; in experiment [6] (setting [10]), 95.4%. Also, the Her2 level in experiment [2] was 102% (inactive). Also, the differential viability (reversal) in experiment [6] (H69AR cells + 2 uM doxorubicin) is 14.6% (inactive). The inhibition is 1.71% (inactive) in experiment [7] and -5.82% (inactive) in experiment [8].

`COc1ccc2c(c1)C(=NO)c1cc(OC)ccc1-2`: the viability in experiment [1] is 120%; in experiment [3], 120% (inactive); in experiment [4] it was 58.5% (inactive); in experiment [5], 83.8% (inactive); in experiment [6] (setting [9]), 90%; in experiment [6] (setting [10]), 83.8%. Further, the Her2 level in experiment [2] was 61.5% (inactive). Moreover, the differential viability (reversal) in experiment [6] (H69AR cells + 2 uM doxorubicin) is -6.16% (inactive). Also, the figures for the inhibition in experiment [7] and in experiment [8] were -8.24% (inactive) and 2% (inactive), respectively.
